From ChEMBL document CHEMBL3865847, “The synthesis and biological evaluation of alkyl and benzyl naphthyridinium analogs of eupolauridine as potential antimicrobial and cytotoxic agents” (Bioorg Med Chem, 2016)
Values after ≈ are worked out from the molar mass of the structure shown.

System: not listed separately
Assay: Cytotoxicity against African green monkey Vero cells assessed as cell growth inhibition at 10 ug/ml after 48 hrs by neutral red dye based assay
Assay type: toxicity
Details: chlorocebus sabaeus
In short: (§1)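 Cells kept in RPMI-1640 with 10% bovine serum and 60 µg/mL amikacin, 37 °C, 5% CO2. Seeded at 25,000 cells/well, left 24 h to adhere. Samples diluted in RPMI added, highest final concentration 10 µg/mL. Growth measured by neutral red uptake after 48 h exposure.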
For `CC[n+]1ccc2c3c(nc4ccccc42)-c2ccccc2-c31.[I-]`, the Activity was “Non-Toxic”.
In the case of `COc1cc(C[n+]2ccc3ccnc4c3c2-c2ccccc2-4)cc(OC)c1.[Br-]`, the Activity is reported as “Non-Toxic”.

System: not listed separately
Assay: Cytotoxicity against human SKOV3 cells assessed as cell growth inhibition after 48 hrs by neutral red dye based assay
Assay type: functional
Details: SK-OV-3, 48 h
In short: as §1
Compound `COc1cccc2c1C(=O)c1c(O)c3c(c(O)c1C2=O)C[C@@](O)(C(=O)CO)C[C@@H]3O[C@H]1C[C@H](N)[C@H](O)[C@H](C)O1` [DOXORUBICIN] has an IC50 of 1.3 µg/mL (≈ 2.39 µM).
In the case of `NC(=O)C[n+]1ccc2ccnc3c2c1-c1ccccc1-3.[Br-]`, the IC50 is reported as > 10 µg/mL.
For `CC[n+]1ccc2c3c(nc4ccccc42)-c2ccccc2-c31.[I-]`, the IC50 was 1.3 µg/mL.
With `COc1cc(C[n+]2ccc3ccnc4c3c2-c2ccccc2-4)cc(OC)c1.[Br-]` the IC50 was < 1.1 µg/mL.

System: Mycobacterium intracellulare
Assay: Antimicrobial activity against Mycobacterium intracellulare ATCC 23068
Assay type: functional
Details: not given
In short: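 Mycobacterium grown 72 h in Middlebrook medium with OADC supplement, diluted 1:30 in broth. Incubated at 37 °C with diluted samples in 96-well plates, highest final 50 µg/mL, DMSO at most 2.5%. Absorbance at 630 nm. MIC = lowest concentration with 80% growth inhibition relative to controls; IC50 from concentration versus % growth plots.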
`COc1cc(C[n+]2ccc3ccnc4c3c2-c2ccccc2-4)cc(OC)c1.[Br-]` showed an MIC80 of 50 µg/mL.

System: Cryptococcus neoformans
Assay: Antimicrobial activity against Cryptococcus neoformans ATCC 52657
Assay type: functional
Details: not given
In short: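 Grown in mycophil broth 72 h, hemocytometer-counted, diluted to 200,000 CFU/mL. Exposed to diluted samples in 96-well plates, maximum final 50 µg/mL (DMSO up to 2.5%), incubated 30 °C. A630 readout. MIC is the lowest concentration inhibiting 80% of growth versus controls; IC50 read from concentration versus % growth graphs.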
Compound `NC(=O)C[n+]1ccc2ccnc3c2c1-c1ccccc1-3.[Br-]` has an IC50 of 30 µg/mL and an MIC80 of 50 µg/mL.
In the case of `CC[n+]1ccc2c3c(nc4ccccc42)-c2ccccc2-c31.[I-]`, the IC50 is reported as 6 µg/mL and the MIC80 is reported as 12.5 µg/mL.
Compound `COc1cc(C[n+]2ccc3ccnc4c3c2-c2ccccc2-4)cc(OC)c1.[Br-]` has an IC50 of 0.92 µg/mL and an MIC80 of 3.12 µg/mL.

System: Staphylococcus aureus
Assay: Antimicrobial activity against methicillin-resistant Staphylococcus aureus
Assay type: functional
Details: not given
In short: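 MRSA precultured 24 h, diluted 1:50 in broth, added to serially diluted samples in 96-well plates (highest final DMSO 2.5%), incubated at 37 °C. Growth measured as absorbance at 630 nm versus controls. MIC is the lowest concentration giving 80% inhibition; IC50 (50% inhibition) is read from concentration versus % growth plots.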
For `COc1cc(C[n+]2ccc3ccnc4c3c2-c2ccccc2-4)cc(OC)c1.[Br-]`, the IC50 was 9 µg/mL.

System: Plasmodium falciparum
Assay: Antimalarial activity against Plasmodium falciparum D6 infected in RBC after 48 hrs by lactate dehydrogenase assay
Assay type: functional
Details: D6, 48 h
In short: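 Parasites grown in A+ human erythrocytes in RPMI 1640 with 10% A+ human serum, 25 mM HEPES, 27 mM bicarbonate, 60 µg/mL amikacin, 37 °C under 90% N2/5% O2/5% CO2. Infected cells exposed 48 h in microtiter wells, highest concentration 4.8 µg/mL. Growth read by Malstat reagent (parasite LDH) with nitro blue tetrazolium reduction, absorbance 630 nm.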
In the case of `NC(=O)C[n+]1ccc2ccnc3c2c1-c1ccccc1-3.[Br-]`, the IC50 is reported as 0.09 µg/mL.
Compound `CC[n+]1ccc2c3c(nc4ccccc42)-c2ccccc2-c31.[I-]` has an IC50 of 0.033 µg/mL.
Work on `COc1cc(C[n+]2ccc3ccnc4c3c2-c2ccccc2-4)cc(OC)c1.[Br-]` yielded an IC50 of 0.011 µg/mL.

System: Pseudomonas aeruginosa
Assay: Antimicrobial activity against Pseudomonas aeruginosa ATCC 15442
Assay type: functional
Details: not given
In short: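 Pseudomonas grown 24 h in trypticase soy broth, diluted 1:50. Combined with diluted samples in 96-well plates, top final concentration 50 µg/mL (≤2.5% DMSO), 37 °C incubation. Growth read at 630 nm. MIC is the lowest tested concentration inhibiting 80% of growth versus controls; IC50 from concentration versus % growth graphs.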
Compound `CC[n+]1ccc2c3c(nc4ccccc42)-c2ccccc2-c31.[I-]` has an IC50 of 50 µg/mL.

System: Candida albicans
Assay: Antimicrobial activity against Candida albicans B311
Assay type: functional
Details: not given
In short: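 Cultured in Sabouraud dextrose broth 24 h, counted by hemocytometer, diluted to 10,000 CFU/mL. Added to serially diluted samples in 96-well plates, top final concentration 50 µg/mL (≤2.5% DMSO), incubated 37 °C. Growth by A630. MIC is the lowest concentration giving 80% inhibition against controls; IC50 from concentration versus % growth plots.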
For `CC[n+]1ccc2c3c(nc4ccccc42)-c2ccccc2-c31.[I-]`, the IC50 was 16.7 µg/mL and the MIC80 was 25 µg/mL.
Work on `COc1cc(C[n+]2ccc3ccnc4c3c2-c2ccccc2-4)cc(OC)c1.[Br-]` yielded an IC50 of 20 µg/mL and an MIC80 of 25 µg/mL.

System: not listed separately
Assay: Inhibition of Candida albicans DNA topoisomerase 1 using pHOT1 as substrate after 30 mins by agarose gel electrophoresis
Details: not given
In short: (§2)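 Relaxation of supercoiled to relaxed DNA by TopoI measured with a commercial TopoI drug kit following kit protocol. IC50 calculated from dose-response curves of % inhibition versus concentration.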
Compound `CC[n+]1ccc2c3c(nc4ccccc42)-c2ccccc2-c31.[I-]` has an IC50 of 0.7 µg/mL.
`COc1cc(C[n+]2ccc3ccnc4c3c2-c2ccccc2-4)cc(OC)c1.[Br-]` showed an IC50 of 12.5 µg/mL.

Target: T1, DNA topoisomerase 1 (Homo sapiens, UniProt P11387)
T1 sequence (P11387 whole entry): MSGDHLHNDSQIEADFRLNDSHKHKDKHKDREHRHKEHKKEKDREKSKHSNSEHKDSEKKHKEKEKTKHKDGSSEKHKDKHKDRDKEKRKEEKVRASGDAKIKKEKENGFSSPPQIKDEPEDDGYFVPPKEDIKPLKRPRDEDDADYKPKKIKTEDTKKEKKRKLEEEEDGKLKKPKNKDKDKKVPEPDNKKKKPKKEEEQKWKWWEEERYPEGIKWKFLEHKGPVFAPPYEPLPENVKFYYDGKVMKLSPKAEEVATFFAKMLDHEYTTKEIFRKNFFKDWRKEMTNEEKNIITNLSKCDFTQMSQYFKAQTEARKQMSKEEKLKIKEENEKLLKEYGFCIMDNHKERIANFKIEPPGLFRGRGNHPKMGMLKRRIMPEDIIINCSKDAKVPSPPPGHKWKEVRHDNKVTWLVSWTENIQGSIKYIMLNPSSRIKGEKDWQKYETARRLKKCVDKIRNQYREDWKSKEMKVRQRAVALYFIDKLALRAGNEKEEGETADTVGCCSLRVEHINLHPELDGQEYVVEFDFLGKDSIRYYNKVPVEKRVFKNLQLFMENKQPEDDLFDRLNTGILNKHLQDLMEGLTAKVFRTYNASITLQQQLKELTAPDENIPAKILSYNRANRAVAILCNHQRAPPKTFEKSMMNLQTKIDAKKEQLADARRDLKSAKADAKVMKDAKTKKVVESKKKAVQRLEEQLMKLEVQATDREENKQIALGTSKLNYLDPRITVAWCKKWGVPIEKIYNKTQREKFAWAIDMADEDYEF
Assay: Inhibition of human DNA topoisomerase 1 using pHOT1 as substrate after 30 mins by agarose gel electrophoresis
Details: not given
In short: as §2
For `CC[n+]1ccc2c3c(nc4ccccc42)-c2ccccc2-c31.[I-]`, the IC50 was 1.71 µM.
For `COc1cc(C[n+]2ccc3ccnc4c3c2-c2ccccc2-4)cc(OC)c1.[Br-]`, the IC50 was 34.5 µM.

System: not listed separately
Assay: Cytotoxicity against African green monkey Vero cells assessed as cell growth inhibition after 48 hrs by neutral red dye based assay
Assay type: toxicity, Chlorocebus sabaeus
Details: not given
In short: as §1
For `COc1cccc2c1C(=O)c1c(O)c3c(c(O)c1C2=O)C[C@@](O)(C(=O)CO)C[C@@H]3O[C@H]1C[C@H](N)[C@H](O)[C@H](C)O1` [DOXORUBICIN], the IC50 at 48 h was > 10 µg/mL.
For `NC(=O)C[n+]1ccc2ccnc3c2c1-c1ccccc1-3.[Br-]`, the IC50 at 48 h was > 10 µg/mL.

System: not listed separately
Assay: Cytotoxicity against human BT549 cells assessed as cell growth inhibition after 48 hrs by neutral red dye based assay
Assay type: functional
Details: BT-549, 48 h
In short: as §1
`COc1cccc2c1C(=O)c1c(O)c3c(c(O)c1C2=O)C[C@@](O)(C(=O)CO)C[C@@H]3O[C@H]1C[C@H](N)[C@H](O)[C@H](C)O1` [DOXORUBICIN] showed an IC50 of 1.35 µg/mL (≈ 2.48 µM).
For `CC[n+]1ccc2c3c(nc4ccccc42)-c2ccccc2-c31.[I-]`, the IC50 was > 10 µg/mL.
In the case of `COc1cc(C[n+]2ccc3ccnc4c3c2-c2ccccc2-4)cc(OC)c1.[Br-]`, the IC50 is reported as > 10 µg/mL.

System: not listed separately
Assay: Cytotoxicity against human KB cells assessed as cell growth inhibition after 48 hrs by neutral red dye based assay
Assay type: functional
Details: not given
In short: as §1
With `COc1cccc2c1C(=O)c1c(O)c3c(c(O)c1C2=O)C[C@@](O)(C(=O)CO)C[C@@H]3O[C@H]1C[C@H](N)[C@H](O)[C@H](C)O1` [DOXORUBICIN] the IC50 was 1.59 µg/mL (≈ 2.93 µM).
For `CC[n+]1ccc2c3c(nc4ccccc42)-c2ccccc2-c31.[I-]`, the IC50 was 6.8 µg/mL.
Work on `COc1cc(C[n+]2ccc3ccnc4c3c2-c2ccccc2-4)cc(OC)c1.[Br-]` yielded an IC50 of 7 µg/mL.

System: not listed separately
Assay: Selectivity index, ratio of IC50 for human DNA topoisomerase 1 to IC50 for Candida albicans DNA topoisomerase 1
Details: not given
`CC[n+]1ccc2c3c(nc4ccccc42)-c2ccccc2-c31.[I-]` showed a Ratio IC50 of 1.
Compound `COc1cc(C[n+]2ccc3ccnc4c3c2-c2ccccc2-4)cc(OC)c1.[Br-]` has a Ratio IC50 of 0.83.

System: not listed separately
Assay: Cytotoxicity against human SK-MEL cells assessed as cell growth inhibition after 48 hrs by neutral red dye based assay
Assay type: functional
Details: not given
In short: as §1
`COc1cccc2c1C(=O)c1c(O)c3c(c(O)c1C2=O)C[C@@](O)(C(=O)CO)C[C@@H]3O[C@H]1C[C@H](N)[C@H](O)[C@H](C)O1` [DOXORUBICIN] gave an IC50 of 1.11 µg/mL (≈ 2.04 µM).
Work on `NC(=O)C[n+]1ccc2ccnc3c2c1-c1ccccc1-3.[Br-]` yielded an IC50 of 6.5 µg/mL.
With `COc1cc(C[n+]2ccc3ccnc4c3c2-c2ccccc2-4)cc(OC)c1.[Br-]` the IC50 was 2 µg/mL.
